Among the data in ChEMBL document CHEMBL1140571, “New 1,8-naphthyridine and quinoline derivatives as CB2 selective agonists” (Bioorg Med Chem Lett, 2007) are Ratio Ki, Ki and Activity values, retold here.

The species entered for data set [1] is Homo sapiens. The data set can be described thus: Selectivity for human CB2 over human CB1.
The target in data set [2] is Cannabinoid receptor 1 (Homo sapiens, UniProt P21554). Description: biochemical. Format: cell-based, HEK293.
Data set [3] addresses Cannabinoid receptor 2 (Homo sapiens, UniProt P34972). The data set can be described thus: Displacement of [3H]CP-55940 from human recombinant CB2 receptor expressed in HEK293 cells. Format: cell-based.
Data set [4] relates to Mus musculus. Description: Antinociceptive activity in Swiss Albino mouse assessed as licking latency time at 50 mg/kg, po after 45 mins by hot plate test. Format: functional. The method in brief: (§1)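 Mice held at 22 ± 1 °C on a 12 h light/dark cycle and given oral doses in CMC vehicle. In the hot-plate test the container was kept at 52.5 ± 0.1 °C and the endpoint was licking of the fore or hind paws, timed before dosing and after it. Pretest scorers below 12 s or above 18 s were rejected. Cut-off 45 s. AM630 0.6 mg/kg po given simultaneously. Mean ± SEM, ANOVA with Fisher PLSD, P<0.05.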
For orientation: Hot-plate and tail-flick tests time the reaction to a heat stimulus.

The test system of data set [5] is Mus musculus. Description: Effect on motor coordination in Swiss Albino mouse at 50 mg/kg, po after 15 mins by rotarod test. The format is organism-based. Also noted: dose 50 mg/kg, route oral. Particulars: in vivo, 0.25 h. The method in brief: (§2)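 Mice were dosed orally in CMC vehicle and tested on a rotarod with a 3 cm diameter non-slip rotating rod, counting falls before dosing and at 15, 30 and 45 min after. Pretest scorers below 3 or above 6 falls were rejected. Ten mice per group. Mean ± SEM, ANOVA with Fisher PLSD, P<0.05.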
(In general: In the rotarod test animals must keep their balance on a rotating rod.)

For data set [6], the system named is Mus musculus. Description: Effect on motor coordination in Swiss Albino mouse at 50 mg/kg, po after 45 mins by rotarod test. Format: organism-based. Also on record: dose 50 mg/kg, route oral. Particulars: in vivo, 0.75 h. The essentials:
as §2

The test system of data set [7] is Mus musculus. Description: Antinociceptive activity in Swiss Albino mouse assessed as licking latency time at 10 mg/kg, po after 15 mins by hot plate test. Format: functional. The method in brief:
as §1

Data set [8] concerns Mus musculus. The data set can be described thus: Antinociceptive activity in Swiss Albino mouse assessed as licking latency time at 50 mg/kg, po in presence of CB2 antagonist AM630 after 15 mins. The format is functional. The essentials:
as §1

Data set [9] relates to Mus musculus. The data set can be described thus: Antinociceptive activity in Swiss Albino mouse assessed as licking latency time at 50 mg/kg, po after 15 mins by hot plate test. Format: functional. The method in brief:
as §1

In data set [10] the test system is Mus musculus. Description: Effect on Swiss Albino mouse assessed as licking latency time at 0.06 mg/kg, po after 45 mins by hot plate test. The format is functional.
Data set [11] relates to Mus musculus. The data set can be described thus: Antinociceptive activity in Swiss Albino mouse assessed as licking latency time at 30 mg/kg, po after 15 mins by hot plate test. The format is functional. The essentials:
as §1

Data set [12] has as its system Mus musculus. The data set can be described thus: Antinociceptive activity in Swiss Albino mouse assessed as licking latency time at 30 mg/kg, po after 30 mins by hot plate test. Format: functional. The essentials: as §1
Data set [13] has as its system Mus musculus. Description: Effect on motor coordination in Swiss Albino mouse at 50 mg/kg, po after 30 mins by rotarod test. The format is organism-based. Also noted: dose 50 mg/kg, route oral. The conditions noted are these: in vivo, 0.5 h. The essentials: as §2
Data set [14] has as its system Mus musculus. The data set can be described thus: Antinociceptive activity in Swiss Albino mouse assessed as licking latency time at 50 mg/kg, po in presence of CB2 antagonist AM630 after 45 mins. Format: functional. The method in brief:
as §1

Data set [15] relates to Mus musculus. The data set can be described thus: Antinociceptive activity in Swiss Albino mouse assessed as licking latency time at 50 mg/kg, po after 30 mins by hot plate test. The format is functional. The essentials:
as §1

Data set [16] relates to Mus musculus. The data set can be described thus: Antinociceptive activity in Swiss Albino mouse assessed as licking latency time at 50 mg/kg, po in presence of CB2 antagonist AM630 after 30 mins. The format is functional. The essentials:
as §1

In data set [17] the test system is Mus musculus. The data set can be described thus: Antinociceptive activity in Swiss Albino mouse assessed as licking latency time at 10 mg/kg, po after 30 mins by hot plate test. The format is functional. The essentials:
as §1

For data set [18], the system named is Mus musculus. Description: Effect on Swiss Albino mouse assessed as licking latency time at 0.06 mg/kg, po after 30 mins by hot plate test. Format: functional.
Data set [19] relates to Mus musculus. The data set can be described thus: Antinociceptive activity in Swiss Albino mouse assessed as licking latency time at 30 mg/kg, po after 45 mins by hot plate test. The format is functional. The essentials: as §1
Data set [20] relates to Mus musculus. The data set can be described thus: Effect on Swiss Albino mouse assessed as licking latency time at 0.06 mg/kg, po after 15 mins by hot plate test. The format is functional.
The test system of data set [21] is Mus musculus. Description: Antinociceptive activity in Swiss Albino mouse assessed as licking latency time at 10 mg/kg, po after 45 mins by hot plate test. The format is functional. The essentials: as §1

Some results are limits rather than exact numbers.

Sequence of Cannabinoid receptor 2 (P34972 whole entry): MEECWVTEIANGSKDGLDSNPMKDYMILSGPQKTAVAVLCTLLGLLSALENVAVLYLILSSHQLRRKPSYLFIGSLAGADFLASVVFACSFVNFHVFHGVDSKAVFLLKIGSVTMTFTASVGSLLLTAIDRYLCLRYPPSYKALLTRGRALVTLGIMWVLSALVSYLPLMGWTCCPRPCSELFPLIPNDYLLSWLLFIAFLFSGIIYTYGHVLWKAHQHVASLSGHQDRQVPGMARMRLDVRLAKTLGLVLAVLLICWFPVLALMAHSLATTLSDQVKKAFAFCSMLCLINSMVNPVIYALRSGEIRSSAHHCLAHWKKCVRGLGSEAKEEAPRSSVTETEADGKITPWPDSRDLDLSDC
Sequence of Cannabinoid receptor 1 (P21554 whole entry): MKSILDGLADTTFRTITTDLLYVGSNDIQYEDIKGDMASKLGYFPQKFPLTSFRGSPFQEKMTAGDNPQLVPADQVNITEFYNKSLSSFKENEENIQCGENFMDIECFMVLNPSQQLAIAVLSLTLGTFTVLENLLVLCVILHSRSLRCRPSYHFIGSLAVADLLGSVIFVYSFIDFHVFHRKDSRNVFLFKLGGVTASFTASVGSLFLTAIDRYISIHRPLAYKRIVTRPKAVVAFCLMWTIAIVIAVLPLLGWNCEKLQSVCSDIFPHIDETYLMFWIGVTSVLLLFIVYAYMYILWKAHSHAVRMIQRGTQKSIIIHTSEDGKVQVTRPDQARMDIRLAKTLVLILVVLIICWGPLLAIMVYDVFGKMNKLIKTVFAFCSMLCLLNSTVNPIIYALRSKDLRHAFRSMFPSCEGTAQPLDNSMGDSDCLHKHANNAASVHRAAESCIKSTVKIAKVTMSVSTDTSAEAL

Regarding `O=c1c2cn(Cc3ccccc3)c3ccccc3c-2nn1C1CCCCC1`, in data set [1], the Ratio Ki came to 0.78. Besides, the figures for the inhibition constant Ki in [2] and in [3] were 0.62 µM and 0.79 µM, respectively.
Regarding `COc1ccc2c(=O)c(C(=O)NC3CCCCC3)cn(Cc3ccccc3)c2n1`, the Activity in data set [4] was 18.2 s; in data set [5], 0.7; in [6], 0.2; in data set [7] it was 17.1 s; in data set [8] it was 18.1 s; in data set [9], 19.2 s. The Activity stood at 16.3 s in data set [10]; 16.6 s in data set [11]; 19.5 s in data set [12]; 0.2 in data set [13]; 17.6 s in [14]; 22.5 s in [15]. Further, the Activity in data set [16] worked out at 19.2 s; in [17] it was 18.5 s; in data set [18], 18 s; in data set [19] it was 17.4 s; in [20], 16.6 s; in data set [21], 16.7 s. In data set [1], the Ratio Ki came out at 51. Further, the Ki (usually a dissociation constant, usually derived from enzyme kinetics or from competition with a known ligand) in [2] is 0.56 µM; in data set [3], 0.011 µM.
As for `CN(C)c1ccc2c(=O)c(C(=O)NC3CCCCC3)cn(CCN3CCOCC3)c2n1`, the figures for the Ki in [2] and in [3] were more than 5.6 µM and 0.094 µM, respectively.
As to `O=C(NC1CCCCCC1)c1cn(CCN2CCOCC2)c2ccccc2c1=O`, the Ratio Ki in data set [1] turned out to be 10.3. For the same compound, the Ki in data set [2] was 0.29 µM; in data set [3], 0.028 µM.
In the case of `O=c1c2cn(CCN3CCOCC3)c3ccccc3c-2nn1C1CCCCC1`, the Ki was more than 5.6 µM in data set [2] and more than 7.9 µM in data set [3].
Take `COc1ccc2c(=O)c(C(=O)NC3CCCCC3)cn(Cc3ccccc3)c2c1`: in data set [3], the Ki is 0.079 µM.
With `O=C(NC1CCCCCC1)c1cn(Cc2ccccc2)c2ccccc2c1=O`, the Ratio Ki in data set [1] came out at 2.6. Besides, the Ki in data set [2] was determined as 0.017 µM; in data set [3] it was 0.0064 µM.
In the case of `O=c1c2cn(CCN3CCOCC3)c3ccccc3c-2nn1-c1ccccc1`, in data set [1], the Ratio Ki stood at 1.2. Besides, the Ki in data set [2] amounted to 2.8 µM; in [3], 2.28 µM.
For `COc1ccc(C(=O)c2c(C)n(CCN3CCOCC3)c3cc(I)ccc23)cc1`, the Ki in data set [3] stood at 0.036 µM.
In the case of `O=c1c2cn(Cc3ccccc3)c3cc(Cl)ccc3c-2nn1C1CCCCC1`, in data set [1], the Ratio Ki is 0.34. Further, the Ki in [2] amounted to 0.56 µM; in data set [3] it was 1.64 µM.
Compound `CCCCCCC(C)(C)c1cc(O)c2c(c1)OC(C)(C)[C@@H]1CC=C(CO)C[C@@H]21` had a Ki in data set [2] of 0.00018 µM.
As for `COc1ccc2c(=O)c(C(=O)NC3CCCCC3)cn(CCN3CCOCC3)c2c1`, the Ratio Ki in data set [1] stood at 37. The values for the Ki in data set [2] and in [3] were 2.92 µM and 0.079 µM, respectively.
Turning to `Nc1ccc2c(=O)cc(C(=O)NC3CCCCC3)n(Cc3ccccc3)c2n1`, the Ratio Ki in data set [1] worked out at 0.71. For the same compound, the Ki in [2] is 5.6 µM; in data set [3] it was 7.9 µM.
Consider `CCCCC/C=C\C/C=C\C/C=C\C/C=C\CCCC(=O)NCCCl`, for which, in data set [1], the Ratio Ki turned out to be 0.06. In addition, the Ki in [2] worked out at 0.0053 µM; in data set [3] it was 0.095 µM.
